Measurements gathered from unrelated publications.
Protocols differ between the studies behind these lines.
Target: Serine/threonine-protein kinase Nek10 (NEK10, Homo sapiens, UniProt Q6ZWH5)
One construct used (Q6ZWH5 1-1172): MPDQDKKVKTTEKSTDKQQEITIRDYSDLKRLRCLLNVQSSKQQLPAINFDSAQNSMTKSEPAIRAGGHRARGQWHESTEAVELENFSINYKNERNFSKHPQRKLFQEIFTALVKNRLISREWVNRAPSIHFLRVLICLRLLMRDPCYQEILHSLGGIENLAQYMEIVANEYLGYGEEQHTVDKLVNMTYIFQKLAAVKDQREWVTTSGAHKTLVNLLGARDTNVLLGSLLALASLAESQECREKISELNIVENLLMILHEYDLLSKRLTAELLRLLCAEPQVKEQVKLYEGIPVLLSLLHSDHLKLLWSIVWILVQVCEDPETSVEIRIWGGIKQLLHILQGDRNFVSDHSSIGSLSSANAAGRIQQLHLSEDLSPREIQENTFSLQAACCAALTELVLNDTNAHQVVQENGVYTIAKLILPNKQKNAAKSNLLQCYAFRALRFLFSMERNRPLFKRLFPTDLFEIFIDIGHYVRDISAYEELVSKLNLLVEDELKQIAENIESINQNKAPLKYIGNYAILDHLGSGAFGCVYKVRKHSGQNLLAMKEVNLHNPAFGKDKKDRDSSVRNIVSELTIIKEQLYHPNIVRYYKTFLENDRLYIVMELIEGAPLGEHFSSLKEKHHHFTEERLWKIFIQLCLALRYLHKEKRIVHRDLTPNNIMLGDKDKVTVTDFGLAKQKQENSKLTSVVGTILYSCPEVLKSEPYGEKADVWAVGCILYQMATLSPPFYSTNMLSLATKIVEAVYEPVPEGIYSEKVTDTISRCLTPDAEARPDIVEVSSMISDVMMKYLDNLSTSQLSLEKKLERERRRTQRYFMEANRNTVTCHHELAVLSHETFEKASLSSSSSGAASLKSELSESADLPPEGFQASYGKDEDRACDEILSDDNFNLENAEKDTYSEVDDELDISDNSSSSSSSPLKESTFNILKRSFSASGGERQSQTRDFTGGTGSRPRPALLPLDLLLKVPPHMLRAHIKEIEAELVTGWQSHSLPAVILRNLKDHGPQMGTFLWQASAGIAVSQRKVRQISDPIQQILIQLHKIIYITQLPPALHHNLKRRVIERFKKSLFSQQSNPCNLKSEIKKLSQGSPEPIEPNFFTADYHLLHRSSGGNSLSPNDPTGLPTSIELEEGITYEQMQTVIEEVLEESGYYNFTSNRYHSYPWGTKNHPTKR

Compound | observed | method | concentration | remaining binding [%]
O=C(c1ccc(Nc2nccc(-c3cc4ccccc4s3)n2)cc1)N1CCC(N2CCCC2)CC1 | binding | competition with immobilised ligand | 1 µM | 43
N[C@@H]1CCN(c2nccc(-c3cnn4ncccc34)n2)C1 | binding |  | 1 µM | 100
COc1cccc(CNC(=O)c2nc3scc(COCc4ccc(C(=O)O)cc4)c3c(=O)[nH]2)c1 | cell-free assay | competition with immobilised ligand | 1 µM | 61.7
COc1ncc2cc3ccccc3nc2c1C#N | cell-free assay | competition with immobilised ligand | 5 µM | 98
FC(F)(F)Oc1cccc(-c2cnc3ccc(-c4ccncc4)nn23)c1 | cell-free assay | competition with immobilised ligand | 5 µM | 28
CCOCCn1cc(C(=O)Nc2ccc(-n3nc(-c4cccnc4)cc3C(F)(F)F)cn2)ccc1=O | cell-free assay | competition with immobilised ligand | 1 µM | 94
CN(CCCC(F)(F)F)c1nccc(-c2cnn3ncccc23)n1 | binding |  | 1 µM | 90
CN(C)c1ncnc(-c2ccc3nc(Nc4cc(CN5CCN(C(=O)CC(F)(F)F)CC5)ccn4)[nH]c3c2)c1Cl | cell-free assay | competition with immobilised ligand | 1 µM | 72
COc1cnc(Nc2cccc(S(N)(=O)=O)c2)nc1N1CCN(c2ccccc2)C(=O)C1 | binding | competition with immobilised ligand | 1 µM | 90
O=C(NCC1CCOCC1)c1n[nH]cc1NC(=O)c1c(F)cccc1F | binding | competition with immobilised ligand | 1 µM | 72
CNC(=O)c1ccc(Nc2ncc(C(F)(F)F)c(NCc3nccnc3N(C)S(C)(=O)=O)n2)cc1 | cell-free assay | competition with immobilised ligand | 0.1 µM | 100
CN(C)c1nccc(-c2cnn3ncccc23)n1 | binding |  | 1 µM | 100
O=C(c1ccc(Nc2ncc(Cl)c(-c3cc4ccccc4s3)n2)cc1)N1CCC(N2CCCC2)CC1 | binding | competition with immobilised ligand | 1 µM | 74
C[C@H]1CCN(c2nccc(-c3cnn4ncccc34)n2)C1 | binding |  | 1 µM | 91
Cc1cnc(Nc2ccc(C(=O)N3CCC(N4CCCC4)CC3)cc2)nc1-c1cc2ccccc2s1 | binding | competition with immobilised ligand | 1 µM | 71
c1cncc(-c2cccc(Nc3nccc(NC4CCCCC4)n3)c2)c1 | binding | competition with immobilised ligand | 10 µM | 1.6
CS(=O)(=O)N1CCCC(NC(=O)[C@H](CCC2CCCCC2)NC(=O)c2ccc(CNC(=O)c3cnc4ccccn34)cc2)C1 (stereo partly drawn) | cell-free assay | competition with immobilised ligand | 0.1 µM | 100
COc1cnc(Nc2cccc(S(N)(=O)=O)c2)nc1N1CCN(c2ccccc2)CC1 | binding | competition with immobilised ligand | 1 µM | 69
